From ChEMBL document CHEMBL4834426, “Antimalarial Benzimidazole Derivatives Incorporating Phenolic Mannich Base Side Chains Inhibit Microtubule and Hemozoin Formation: Structure-Activity Relationship and In Vivo Oral Efficacy Studies” (J Med Chem, 2021) come the findings set out here.

Data set [1] is described as follows: Metabolic stability in human liver microsomes assessed as compound remaining at 1 uM incubated for 30 mins by LC-MS/MS analysis. The format is ADME, Microsome. To be noted: read-out: Stabilty. In a few lines: (§1)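 Single-point design: 1 μM compound with 0.4 mg/mL liver microsomes in 0.1 M phosphate buffer pH 7.4 for 30 min. Quenched with ice-cold acetonitrile containing carbamazepine internal standard, centrifuged, analyzed by LC−MS/MS. Percent remaining from internal-standard-corrected peak areas at 30 min versus 0 min. Propranolol, midazolam and MMV390048 as controls.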

The nature of data set [2]: AUC (0 to t) in Balb/c mouse at 10 mg/kg, po measured up to 24 hrs by LC-MS/MS analysis. The format is ADME, organism-based. More on the design: dose 10 mg/kg, time <=24. Conditions: in vivo. In a few lines:
(§2)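 Male Balb/c mice, not fasted, food and water ad libitum; single oral dose. Tail-vein blood into heparinized tubes at 0.5, 1, 3, 5, 7, 9 and 24 h, stored at −80 °C. Whole blood protein-precipitated with acetonitrile containing internal standard, analyzed by LC−MS/MS (LOQ 2 ng/mL). Parameters by noncompartmental analysis with curve stripping. Mean of three mice per point.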

Data set [3] is described as follows: AUC (0 to t) in Balb/c mouse at 3 mg/kg, iv measured up to 24 hrs by LC-MS/MS analysis. In kind it is ADME, organism-based. More on the design: dose 3 mg/kg, time <=24. Conditions: in vivo. The method in brief:
(§3)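 Intravenous dosing in male Balb/c mice, fed ad libitum. Tail-vein blood sampled into heparinized tubes at 0.17, 0.5, 1, 3, 5, 7, 9 and 24 h, frozen at −80 °C. Blood extracted by acetonitrile protein precipitation with internal standard; LC−MS/MS quantitation, LOQ 2 ng/mL. Noncompartmental analysis based on curve stripping.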

A further data set deals with CHO. Description: Cytotoxicity against CHO cells assessed as inhibition of cell viability by MTT assay. The format is cell-based. To be noted: Cricetulus griseus. (In general: Tetrazolium assays rely on reduction of a dye to a coloured formazan, in cell work by metabolically active cells.)
For data set [4], the system named is Plasmodium falciparum. Description: Antimalarial activity against asexual blood stage multi drug-resistant Plasmodium falciparum K1 infected in erythrocytes assessed as reduction in parasitemia incubated up to 72 hrs by [3H]hypoxanthine incorporation assay. In kind it is functional, organism-based. In a few lines:
(§4)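 [³H]-Hypoxanthine incorporation assay (modified) on asexual blood-stage P. falciparum in vitro. IC₅₀ values are means of ≥2 independent experiments.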

Data set [5] is described as follows: Clearance in Balb/c mouse at 3 mg/kg, iv measured up to 24 hrs by LC-MS/MS analysis. In kind it is ADME, organism-based. To be noted: in vivo. The method in brief:
as §3

The nature of data set [6]: Kinetic solubility of the compound in pH 6.5 incubated for 24 hrs by HPLC-DAD analysis. Conditions: buffer, read-out: Kinetic_solubility. In kind it is physicochemical. The method in brief:
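Miniaturized shake-flask method. 10 mM DMSO stock dried down, phosphate buffer pH 6.5 added, shaken 24 h at 25 °C. Centrifuged 3500g for 15 min; supernatant analyzed by HPLC-DAD against 10−220 μM DMSO calibration curve. Reserpine, hydrocortisone and MMV390048 as controls.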

Data set [7] concerns Plasmodium falciparum. Nature of the data set: Antiplasmodial activity against […] Plasmodium falciparum NF54 early gametocytes transfected with GFP-Luc […] at 1 uM incubated for 48 hrs by microscopy based luciferase reporter gene assay relative to control. The format is functional. The method in brief:
(§5)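 NF54-Pfs16-GFP-Luc gametocytes, assays set up day 5 (early, stage II/III) or day 10 (late, stage IV/V). Culture at 2−3% gametocytemia, 1.5% hematocrit, 48 h drug exposure at 37 °C under 90% N₂/5% O₂/5% CO₂. Lysates mixed with luciferin; bioluminescence read with 10 s integration. Dual-point: one biological repeat in technical triplicate. Methylene blue (5 μM) reference.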
On the technique in general: Reporter assays use an easily measured gene product as a stand-in for the process of interest.

The test system of data set [8] is Hemozoin. Nature of the data set: Inhibition of beta-hematin formation […] incubated for 5 hrs by NP40 detergent-mediated assay. The method in brief:
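Cell-free β-hematin formation assay in NP-40 (305.5 μM) lipid-mimic medium. Compounds from 20 mM stock serially diluted across wells, in duplicate. Hematin suspended in 1 M acetate buffer pH 4.8; plates incubated ~5 h at 37 °C. Then pyridine solution (with HEPES pH 7.4) and acetone added; absorbance at 405 nm. IC₅₀ by curve fit.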

In data set [9] the test system is Plasmodium falciparum. Description: Antiplasmodial activity against […] Plasmodium falciparum NF54 late gametocytes transfected with GFP-Luc […] at 5 uM incubated for 48 hrs by microscopy based luciferase reporter gene assay relative to control. The format is functional. In a few lines: as §5

Data set [10] in a line: Selectivity index, ratio of IC50 for Cytotoxicity against CHO cells assessed as inhibition of cell viability by MTT assay to IC50 for antimalarial activity against asexual blood stage Plasmodium falciparum NF54 assessed as reduction in parasitemia incubated up to 72 hrs by [3H]hypoxanthine incorporation assay. Conditions: hamster, read-out: Selectivity Index. In kind it is toxicity, cell-based. The method in brief: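 Selectivity index is IC₅₀(CHO)/IC₅₀(NF54). […] IC₅₀ came from nonlinear dose-response fitting. Parasite IC₅₀ came from the [³H]-hypoxanthine assay.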

Data set [11] deals with Hemozoin. Description: Inhibition of Beta-hematin in early ring stage Plasmodium falciparum parasitized red blood cells assessed as hemozoin formation formation after 32 hrs by Giemsa staining based haemocytometric counting method.
The nature of data set [12]: Tmax in Balb/c mouse at 10 mg/kg, po measured up to 24 hrs by LC-MS/MS analysis. The format is ADME, organism-based. Conditions: in vivo. The method in brief: as §2
The nature of data set [13]: Cmax in Balb/c mouse at 10 mg/kg, po measured up to 24 hrs by LC-MS/MS analysis. To be noted: in vivo. In kind it is ADME, organism-based. More on the design: route oral, dose 10 mg/kg, time <=24. In a few lines:
as §2

A further data set relates to Plasmodium berghei. Description: Antimalarial activity against GFP-transfected Plasmodium berghei ANKA infected in NMRI mouse model assessed as reduction in parasitemia at 50 mg/kg, po dosed 4 times relative to control. The format is functional. More on the design: scale not given: the % may be the effect or the level left. The method in brief: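 Mice (n = 3) infected with GFP-transfected P. berghei ANKA. Compound in 70% Tween-80/30% ethanol, diluted 10-fold in water, given orally at 4, 24, 48 and 72 h post-infection. Blood taken day 4 (96 h); parasitemia by flow cytometry, detection limit 0.1%. Activity = difference in mean % parasitemia between control and treated, as % of control.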

For data set [14], the system named is Plasmodium falciparum. Nature of the data set: Antiplasmodial activity against […] Plasmodium falciparum NF54 late gametocytes transfected with GFP-Luc […] at 1 uM incubated for 48 hrs by microscopy based luciferase reporter gene assay relative to control. In kind it is functional. In a few lines: as §5

Data set [15] in a line: Metabolic stability in rat liver microsomes assessed as compound remaining at 1 uM incubated for 30 mins by LC-MS/MS analysis. In kind it is ADME, Microsome. To be noted: read-out: Stabilty. In a few lines: as §1
(Microsomes from liver hold many membrane-bound enzymes, among them those of drug oxidation.)

Data set [16] concerns Plasmodium falciparum. Description: Antimalarial activity against asexual blood stage drug-sensitive Plasmodium falciparum NF54 infected in erythrocytes assessed as reduction in parasitemia incubated up to 72 hrs by [3H]hypoxanthine incorporation assay. The format is functional, organism-based. The method in brief:
as §4

The nature of data set [17]: Oral bioavailability in Balb/c mouse at 10 mg/kg measured up to 24 hrs by LC-MS/MS analysis. To be noted: in vivo. The format is ADME, organism-based. The method in brief: as §2
Data set [18] can be described thus: Volume of distribution in Balb/c mouse at 3 mg/kg, iv measured up to 24 hrs by LC-MS/MS analysis. In kind it is ADME, organism-based. To be noted: in vivo. In a few lines:
as §3

The subject of data set [19] is Plasmodium falciparum. Description: Antiplasmodial activity against […] Plasmodium falciparum NF54 early gametocytes transfected with GFP-Luc […] at 5 uM incubated for 48 hrs by microscopy based luciferase reporter gene assay relative to control. The format is functional. In a few lines: as §5

Data set [20] can be described thus: Metabolic stability in mouse liver microsomes assessed as compound remaining at 1 uM incubated for 30 mins by LC-MS/MS analysis. To be noted: read-out: Stabilty. The format is ADME, Microsome. The method in brief: as §1
Data set [21] in a line: Resistance index, ratio of IC50 for antimalarial activity against asexual blood stage multi drug-resistant Plasmodium falciparum K1 to IC50 for antimalarial activity against asexual blood stage drug-sensitive Plasmodium falciparum NF54. In kind it is functional. The method in brief: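 Resistance index is IC₅₀(K1)/IC₅₀(NF54). Both IC₅₀s came from the [³H]-hypoxanthine incorporation assay, as means of ≥2 independent experiments.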

Data set [22] in a line: Volume of distribution at steady state in Balb/c mouse at 3 mg/kg, iv measured up to 24 hrs by LC-MS/MS analysis. Conditions: in vivo, read-out: Vdss. The format is ADME, organism-based. In a few lines: as §3

≈ marks a conversion by molar mass, not a printed value. Calls of active or inactive are those of the source. The rule behind the calls is not given here.

`CCNCc1cc(Cl)cc(Nc2nc3cc(F)c(F)cc3[nH]2)c1O`: the remaining at 0.5 h, 1 µM is more than 99% in data set [1], more than 99% in data set [15] and 98% in data set [20]. Further, the figures for the AUCt in data set [2] and in data set [3] were 11 µmol·min/L and 65 µmol·min/L, respectively. Besides, the concentration for half-maximal inhibition (IC50) is more than 50000 nM in the data set on CHO, 780 nM with Plasmodium falciparum [4], 7150 nM in the data set with Hemozoin [8] and 250 nM in the data set with Plasmodium falciparum [16]. Moreover, in data set [5], the clearance stood at 151 mL/min/kg. Also, the solubility kinetic at 24 h in data set [6] came to 12 µM (≈ 4.23 µg/mL). In addition, the inhibition at 1 µM in the data set on Plasmodium falciparum [7] and in the data set on Plasmodium falciparum [14] was 0% in each case. Besides, the values for the inhibition at 5 µM in the data set on Plasmodium falciparum [9] and in the data set on Plasmodium falciparum [19] were 0% and 35%, respectively. In addition, the selectivity ratio at 72 h in [10] is more than 200. The outcome with Hemozoin [11] was Active. Moreover, the time of peak concentration (Tmax) in [12] is 42 min. For the same compound, in data set [13], the highest level (Cmax) was 26 nM. The Activity in the data set on Plasmodium berghei is recorded as less than 40%. The compound further registered a bioavailability in data set [17] of 5%. Moreover, the Vd came out at 96 L/kg in [18] and 58 L/kg in data set [22]. Moreover, the Ratio IC50 in [21] came to 3.12.

In general, IC50 refers to the concentration needed to halve the response being measured. One may read the clearance as the rate of elimination divided by the concentration. Broadly, the inhibition is the percentage by which the read-out fell short of the control. A word on the Tmax: it is the time at which the peak concentration occurs. One may read the Cmax as the maximum level reached in the sampled fluid or tissue. One may read the bioavailability as dose-corrected exposure relative to a reference, in per cent.
